The term MIC denotes the least concentration at which growth counts as inhibited. As a reminder, the IC50 is the point on the concentration scale where inhibition reaches its midpoint. Lower therefore signals greater potency.

This is an account of results in ChEMBL document CHEMBL3244414, “Structure-activity relationships among the O-acyl derivatives of leucomycin. Correlation of minimal inhibitory concentrations with binding to Escherichia coli ribosomes” (J Med Chem, 1977).

Values after ≈ are worked out from the molar mass of the structure shown.

In one assay the test system is Staphylococcus aureus. Description: Antimicrobial activity against Staphylococcus aureus ATCC 6538P by agar dilution method. The class given is functional. The following applies: Staphylococcus aureus, ATCC 6538P; read-out: MIC. The procedure, abridged:
(§1)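 Read-out is the minimal inhibitory concentration, found by agar dilution against the named strain.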
For orientation: In agar dilution the substance is mixed into plates at graded concentrations.

Another assay relates to Bacillus spizizenii. Description: Antimicrobial activity against Bacillus subtilis ATCC 6633 by agar dilution method. The following applies: Bacillus spizizenii, ATCC 6633; read-out: MIC. The format is functional. The procedure, abridged: as §1
A further assay has as its system Klebsiella pneumoniae. Kind of assay: Antimicrobial activity against Klebsiella pneumoniae ATCC 10031 by agar dilution method. The format is functional. The following applies: Klebsiella pneumoniae, ATCC 10031; read-out: MIC. The procedure, abridged:
as §1

Assay [1] has as its target Bacterial 70S ribosome (Bacteria) (UniProt P0A7V0+P60723+P0AG67+P0A7R5+P0A7R9+P0A7S3+P0A7S9+P0AG59+P0ADZ4+P0A7T3+P0AG63+P0A7T7+P0A7U3+P0A7U7+P68679+P0A7V3+P0A7V8+P0A7W1+P02358+P02359+P0A7W7+P0A7X3+P0A7J3+P0A7J7+P0AA10+P0ADY3+P02413+P0ADY7+P0AG44+P0C018+P0A7K6+P0A7L0+P0A7L3+P0AG48+P61175+P0ADZ0+P60624+P68919+P0A7L8+P0A7M2+P0A7M6+P60422+P0AG51+P0A7N1+P0A7M9+P0A7N4+P0A7N9+P0A7P5+P0A7Q1+Q2EEQ2+P0A7Q6+P60438+P62399+P0AG55+P0A7K2). Kind of assay: (§2) Displacement of [14C]erythromycin from Escherichia coli ribosomes after 30 mins by scintillation spectrometer analysis. The procedure, abridged:
(§3)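 NH4Cl-washed E. coli ribosomes with [14C]erythromycin A and varied competitor concentrations in 0.01 M Tris-HCl pH 7.2, 0.1 M KCl, 0.004 M MgCl2, 0.01 M NH4Cl. Incubated 30 min at 24 °C, stopped by dilution in cold Tris/KCl/MgCl2 buffer, membrane-filtered, washed three times, dried, scintillation counted. Reports the concentration giving 50% inhibition of binding.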
In general terms: Loss of bound radioactivity is the signal in a displacement assay; it reports binding, not function.

A further assay deals with Bacterial 70S ribosome. The description is as §2. The procedure, abridged: as §3

With `CCCC(=O)O[C@H]1[C@H](C)O[C@@H](O[C@H]2[C@H](N(C)C)[C@@H](OC(=O)CCC(=O)O)[C@H](O[C@H]3[C@@H](CC=O)C[C@@H](C)[C@@H](OC(C)=O)/C=C/C=C/C[C@@H](C)OC(=O)C[C@@H](O)[C@@H]3OC)O[C@@H]2C)C[C@@]1(C)O`, the MIC in the assay with Staphylococcus aureus is 1.6 µg/mL (≈ 1.75 µM); in the assay on Bacillus spizizenii it was 1.6 µg/mL (≈ 1.75 µM); in the assay with Klebsiella pneumoniae it was 25 µg/mL (≈ 27.4 µM). In assay [1], this compound came in with a pK50 of 5.5. This compound came in with an IC50 at Bacterial 70S ribosome of 3.3 µM.

Take `CCC(=O)O[C@H]1/C=C/C=C/C[C@@H](C)OC(=O)C[C@@H](O)[C@H](OC)[C@@H](O[C@@H]2O[C@H](C)[C@@H](O[C@H]3C[C@@](C)(O)[C@@H](O)[C@H](C)O3)[C@H](N(C)C)[C@H]2O)[C@@H](CC=O)C[C@H]1C`: the values for the MIC with Staphylococcus aureus, in the assay on Bacillus spizizenii and in the assay with Klebsiella pneumoniae were 6.3 µg/mL (≈ 8.31 µM), 3.1 µg/mL (≈ 4.09 µM) and 100 µg/mL (≈ 132 µM), respectively. The pK50 in assay [1] turned out to be 5.4. Further, the IC50 at Bacterial 70S ribosome came out at 4 µM.

In the case of `CO[C@@H]1[C@@H](O[C@@H]2O[C@H](C)[C@@H](O[C@H]3C[C@@](C)(O)[C@@H](OC(=O)CC(C)C)[C@H](C)O3)[C@H](N(C)C)[C@H]2OC(C)=O)[C@@H](CC=O)C[C@@H](C)[C@@H](OC(C)=O)/C=C/C=C/C[C@@H](C)OC(=O)C[C@H]1OC(C)=O`, the results for the minimum inhibitory concentration (MIC) with Staphylococcus aureus, in the assay with Bacillus spizizenii and with Klebsiella pneumoniae were 1.6 µg/mL (≈ 1.75 µM), 1.6 µg/mL (≈ 1.75 µM) and 100 µg/mL (≈ 110 µM), respectively. In assay [1], this compound had a pK50 of 4.7. The compound further returned a half-inhibitory concentration (IC50) on Bacterial 70S ribosome of 21.4 µM.

`CCCC(=O)O[C@H]1[C@H](C)O[C@@H](O[C@H]2[C@H](N(C)C)[C@@H](O)[C@H](O[C@H]3[C@@H](CC=O)C[C@@H](C)[C@@H](OC(=O)C(Cl)Cl)/C=C/C=C/C[C@@H](C)OC(=O)C[C@@H](O)[C@@H]3OC)O[C@@H]2C)C[C@@]1(C)O`: the MIC in the assay with Staphylococcus aureus stood at 1.6 µg/mL (≈ 1.81 µM); in the assay with Bacillus spizizenii it was 1.6 µg/mL (≈ 1.81 µM); in the assay on Klebsiella pneumoniae, 25 µg/mL (≈ 28.3 µM). This compound yielded a pK50 in assay [1] of 5.9. On Bacterial 70S ribosome, the IC50 came to 1.3 µM.

For the compound `CCCC(=O)O[C@H]1[C@H](C)O[C@@H](O[C@H]2[C@H](N(C)C)[C@@H](O)[C@H](O[C@H]3[C@@H](CC=O)C[C@@H](C)[C@@H](OC(=O)CC)/C=C/C=C/C[C@@H](C)OC(=O)C[C@@H](O)[C@@H]3OC)O[C@@H]2C)C[C@@]1(C)O`, the MIC turned out to be 1.6 µg/mL (≈ 1.93 µM) with Staphylococcus aureus, 0.8 µg/mL (≈ 0.966 µM) in the assay with Bacillus spizizenii and 50 µg/mL (≈ 60.4 µM) with Klebsiella pneumoniae. The compound also came in with a pK50 in assay [1] of 5.8. For the same compound, the IC50 on Bacterial 70S ribosome amounted to 1.7 µM.

Consider `CCC(=O)O[C@H]1[C@H](C)O[C@@H](O[C@H]2[C@H](N(C)C)[C@@H](O)[C@H](O[C@H]3[C@@H](CC=O)C[C@@H](C)[C@@H](O)/C=C/C=C/C[C@@H](C)OC(=O)C[C@@H](OC(C)=O)[C@@H]3OC)O[C@@H]2C)C[C@@]1(C)O`, for which the MIC with Staphylococcus aureus came out at 1.6 µg/mL (≈ 2 µM); with Bacillus spizizenii, 3.1 µg/mL (≈ 3.88 µM); in the assay on Klebsiella pneumoniae, 50 µg/mL (≈ 62.5 µM). Further, in assay [1], the pK50 is 5.7. The IC50 on Bacterial 70S ribosome was determined as 1.9 µM.

On to `CO[C@@H]1[C@@H](O[C@@H]2O[C@H](C)[C@@H](O[C@H]3C[C@@](C)(O)[C@@H](OC(=O)CC(C)C)[C@H](C)O3)[C@H](N(C)C)[C@H]2O)[C@@H](CC=O)C[C@@H](C)[C@@H](OC(=O)CCC(=O)O)/C=C/C=C/C[C@@H](C)OC(=O)C[C@H]1OC(C)=O`, for which the MIC in the assay with Staphylococcus aureus came to 3.1 µg/mL (≈ 3.34 µM); with Bacillus spizizenii, 3.1 µg/mL (≈ 3.34 µM); in the assay with Klebsiella pneumoniae, 100 µg/mL (≈ 108 µM). The compound further displayed a pK50 in assay [1] of 5.5. The half-maximal inhibitory concentration (IC50) at Bacterial 70S ribosome stood at 3.4 µM.

With `CO[C@@H]1[C@@H](O[C@@H]2O[C@H](C)[C@@H](O[C@H]3C[C@@](C)(O)[C@@H](OC(=O)CC(C)C)[C@H](C)O3)[C@H](N(C)C)[C@H]2OC(C)=O)[C@@H](CC=O)C[C@@H](C)[C@@H](O)/C=C/C=C/C[C@@H](C)OC(=O)C[C@H]1OC(C)=O`, the values for the MIC with Staphylococcus aureus, in the assay on Bacillus spizizenii and in the assay with Klebsiella pneumoniae were 1.6 µg/mL (≈ 1.84 µM), 0.8 µg/mL (≈ 0.919 µM) and 25 µg/mL (≈ 28.7 µM), respectively. In addition, in assay [1], the pK50 was found to be 4.5. Besides, on Bacterial 70S ribosome, the IC50 was determined as 33.9 µM.

`CO[C@@H]1[C@@H](O[C@@H]2O[C@H](C)[C@@H](O[C@H]3C[C@@](C)(O)[C@@H](OC(=O)CC(C)C)[C@H](C)O3)[C@H](N(C)C)[C@H]2O)[C@@H](CC=O)C[C@@H](C)[C@@H](OC(=O)C(C)C)/C=C/C=C/C[C@@H](C)OC(=O)C[C@H]1OC(C)=O`: the MIC in the assay with Staphylococcus aureus is 3.1 µg/mL (≈ 3.45 µM); with Bacillus spizizenii, 0.8 µg/mL (≈ 0.891 µM); in the assay with Klebsiella pneumoniae, 100 µg/mL (≈ 111 µM). For the same compound, the pK50 in assay [1] amounted to 5.7. At Bacterial 70S ribosome, this compound came in with an IC50 of 2 µM.

As to `CCC(=O)O[C@H]1[C@H](O[C@H]2[C@@H](CC=O)C[C@@H](C)[C@@H](OC(=O)CC)/C=C/C=C/C[C@@H](C)OC(=O)C[C@@H](OC(C)=O)[C@@H]2OC)O[C@H](C)[C@@H](O[C@H]2C[C@@](C)(O)[C@@H](OC(=O)CC(C)C)[C@H](C)O2)[C@@H]1N(C)C`, the MIC amounted to 6.3 µg/mL (≈ 6.7 µM) in the assay with Staphylococcus aureus, 6.3 µg/mL (≈ 6.7 µM) in the assay with Bacillus spizizenii and 100 µg/mL (≈ 106 µM) with Klebsiella pneumoniae. For the same compound, at Bacterial 70S ribosome, the 50% inhibitory concentration (IC50) was more than 100 µM.
